Test results from ChEMBL document CHEMBL1157406, “Cytotoxic metabolites from the fungal endophyte Alternaria sp. and their subsequent detection in its host plant Polygonum senegalense” (J Nat Prod, 2008).

How the values were obtained:
[1] = target: Cyclin-dependent kinase 2 (Homo sapiens, UniProt P24941); test: Inhibition of recombinant CDK2/CycA
Summary of the method: (§1)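 Purified recombinant kinase, 50 µL reaction. 1 µM [γ-33P]-ATP with substrate; compound added in 10% DMSO. Tested over several concentrations; IC50 in g/mL.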

[2] = target: T1, Serine/threonine-protein kinase PLK4 (Homo sapiens, UniProt O00444); test: Inhibition of recombinant SAK
T1 sequence (O00444 whole entry): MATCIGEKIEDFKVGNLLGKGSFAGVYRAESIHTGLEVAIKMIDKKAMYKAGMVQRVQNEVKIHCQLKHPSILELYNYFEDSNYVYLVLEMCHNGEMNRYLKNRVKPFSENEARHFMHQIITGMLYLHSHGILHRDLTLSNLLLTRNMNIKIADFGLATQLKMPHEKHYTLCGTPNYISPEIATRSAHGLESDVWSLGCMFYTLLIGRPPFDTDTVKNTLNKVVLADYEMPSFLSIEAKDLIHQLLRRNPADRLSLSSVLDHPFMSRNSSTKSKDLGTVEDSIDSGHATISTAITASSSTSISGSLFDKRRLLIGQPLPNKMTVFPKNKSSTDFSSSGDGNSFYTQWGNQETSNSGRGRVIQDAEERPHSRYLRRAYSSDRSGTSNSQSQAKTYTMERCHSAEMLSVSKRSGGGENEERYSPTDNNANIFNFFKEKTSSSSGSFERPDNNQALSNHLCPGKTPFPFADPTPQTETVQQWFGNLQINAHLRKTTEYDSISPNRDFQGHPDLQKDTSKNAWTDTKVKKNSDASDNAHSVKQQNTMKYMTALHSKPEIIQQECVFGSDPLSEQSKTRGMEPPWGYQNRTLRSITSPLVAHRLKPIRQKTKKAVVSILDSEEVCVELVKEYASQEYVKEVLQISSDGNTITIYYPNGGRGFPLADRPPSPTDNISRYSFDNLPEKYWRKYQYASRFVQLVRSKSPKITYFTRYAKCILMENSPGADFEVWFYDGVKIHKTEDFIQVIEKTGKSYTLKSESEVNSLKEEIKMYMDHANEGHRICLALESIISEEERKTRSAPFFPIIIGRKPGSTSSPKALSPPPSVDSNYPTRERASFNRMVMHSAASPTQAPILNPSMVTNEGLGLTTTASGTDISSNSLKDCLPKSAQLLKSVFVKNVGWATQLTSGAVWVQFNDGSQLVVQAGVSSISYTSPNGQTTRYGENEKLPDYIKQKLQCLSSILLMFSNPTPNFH

[3] = target: Angiopoietin-1 receptor (Homo sapiens, UniProt Q02763); test: Inhibition of recombinant TIE2; summary of the method: as §1
Sequence of Angiopoietin-1 receptor (Q02763 whole entry): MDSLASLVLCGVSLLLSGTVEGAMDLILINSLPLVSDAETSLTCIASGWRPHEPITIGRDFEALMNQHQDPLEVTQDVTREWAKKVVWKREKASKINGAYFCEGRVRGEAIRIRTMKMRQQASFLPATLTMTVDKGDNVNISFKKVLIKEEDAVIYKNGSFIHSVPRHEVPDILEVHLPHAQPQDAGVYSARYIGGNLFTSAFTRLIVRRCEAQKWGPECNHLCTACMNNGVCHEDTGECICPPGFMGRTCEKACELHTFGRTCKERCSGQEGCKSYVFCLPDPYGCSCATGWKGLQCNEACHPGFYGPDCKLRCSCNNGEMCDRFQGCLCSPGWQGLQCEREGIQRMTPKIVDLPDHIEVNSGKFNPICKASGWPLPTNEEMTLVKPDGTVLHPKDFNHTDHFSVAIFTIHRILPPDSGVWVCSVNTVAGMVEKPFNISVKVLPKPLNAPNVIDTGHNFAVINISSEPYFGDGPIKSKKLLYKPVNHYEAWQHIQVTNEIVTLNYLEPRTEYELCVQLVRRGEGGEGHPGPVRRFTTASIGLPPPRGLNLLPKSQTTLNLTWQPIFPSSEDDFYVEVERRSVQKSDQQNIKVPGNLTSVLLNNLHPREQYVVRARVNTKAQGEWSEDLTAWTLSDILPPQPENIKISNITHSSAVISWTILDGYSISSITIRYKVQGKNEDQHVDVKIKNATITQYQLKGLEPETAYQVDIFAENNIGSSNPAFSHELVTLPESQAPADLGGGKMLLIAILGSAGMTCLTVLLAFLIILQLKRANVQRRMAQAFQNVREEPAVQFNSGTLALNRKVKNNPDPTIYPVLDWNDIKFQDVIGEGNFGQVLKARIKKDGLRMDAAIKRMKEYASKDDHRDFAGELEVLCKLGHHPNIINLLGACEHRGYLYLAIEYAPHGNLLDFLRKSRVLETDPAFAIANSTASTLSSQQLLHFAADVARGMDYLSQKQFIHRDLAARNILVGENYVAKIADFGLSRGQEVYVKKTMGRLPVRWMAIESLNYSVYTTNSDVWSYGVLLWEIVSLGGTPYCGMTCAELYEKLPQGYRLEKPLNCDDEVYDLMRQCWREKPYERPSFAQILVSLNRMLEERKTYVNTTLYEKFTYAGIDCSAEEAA

[4] = target: Insulin-like growth factor 1 receptor (Homo sapiens, UniProt P08069); test: Inhibition of recombinant IGF1R; summary of the method: as §1
Sequence of Insulin-like growth factor 1 receptor (P08069 31-736 limits assumed): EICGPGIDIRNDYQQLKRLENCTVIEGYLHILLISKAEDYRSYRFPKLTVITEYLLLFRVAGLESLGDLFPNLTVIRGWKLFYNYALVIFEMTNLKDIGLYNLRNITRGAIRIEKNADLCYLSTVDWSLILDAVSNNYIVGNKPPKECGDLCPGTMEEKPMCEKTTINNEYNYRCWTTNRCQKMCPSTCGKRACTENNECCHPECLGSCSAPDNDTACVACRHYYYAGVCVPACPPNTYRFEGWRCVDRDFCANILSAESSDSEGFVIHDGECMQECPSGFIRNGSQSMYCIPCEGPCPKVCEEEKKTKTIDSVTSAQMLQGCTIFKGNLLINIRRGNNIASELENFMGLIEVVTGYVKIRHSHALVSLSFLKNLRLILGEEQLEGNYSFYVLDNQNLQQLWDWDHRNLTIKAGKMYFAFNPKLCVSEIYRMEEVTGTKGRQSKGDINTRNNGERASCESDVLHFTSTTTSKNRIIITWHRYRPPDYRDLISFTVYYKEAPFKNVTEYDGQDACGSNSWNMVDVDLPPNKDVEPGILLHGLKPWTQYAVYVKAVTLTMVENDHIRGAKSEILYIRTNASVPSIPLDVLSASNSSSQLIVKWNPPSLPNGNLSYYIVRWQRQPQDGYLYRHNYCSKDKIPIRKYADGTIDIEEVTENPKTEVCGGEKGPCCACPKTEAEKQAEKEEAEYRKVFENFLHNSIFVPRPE
Sequence of Insulin-like growth factor 1 receptor (P08069 741-1367 limits assumed): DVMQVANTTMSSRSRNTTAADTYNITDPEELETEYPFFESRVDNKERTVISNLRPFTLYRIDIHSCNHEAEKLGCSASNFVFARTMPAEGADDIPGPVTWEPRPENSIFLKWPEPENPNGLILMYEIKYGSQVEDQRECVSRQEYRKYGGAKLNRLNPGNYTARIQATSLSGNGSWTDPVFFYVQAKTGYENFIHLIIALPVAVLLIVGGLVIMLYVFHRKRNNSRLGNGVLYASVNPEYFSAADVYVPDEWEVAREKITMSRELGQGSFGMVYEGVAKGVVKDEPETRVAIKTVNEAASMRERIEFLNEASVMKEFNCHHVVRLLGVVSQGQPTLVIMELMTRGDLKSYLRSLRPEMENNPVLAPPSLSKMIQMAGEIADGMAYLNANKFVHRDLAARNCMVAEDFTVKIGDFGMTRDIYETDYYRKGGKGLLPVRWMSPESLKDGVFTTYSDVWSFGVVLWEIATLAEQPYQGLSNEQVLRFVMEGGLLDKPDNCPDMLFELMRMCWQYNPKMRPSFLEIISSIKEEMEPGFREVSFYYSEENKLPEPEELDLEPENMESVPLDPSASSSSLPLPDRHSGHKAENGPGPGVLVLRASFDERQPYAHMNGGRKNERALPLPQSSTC

[5] = target: Aurora kinase B (Homo sapiens, UniProt Q96GD4); test: Inhibition of recombinant Aurora B; summary of the method: as §1
[6] = target: Cyclin-dependent kinase 4/cyclin D1 (Homo sapiens, UniProt P11802+P24385); test: Inhibition of recombinant CDK4/CycD1; summary of the method: as §1
Sequence of Cyclin-dependent kinase 4/cyclin D1 (P11802 whole entry): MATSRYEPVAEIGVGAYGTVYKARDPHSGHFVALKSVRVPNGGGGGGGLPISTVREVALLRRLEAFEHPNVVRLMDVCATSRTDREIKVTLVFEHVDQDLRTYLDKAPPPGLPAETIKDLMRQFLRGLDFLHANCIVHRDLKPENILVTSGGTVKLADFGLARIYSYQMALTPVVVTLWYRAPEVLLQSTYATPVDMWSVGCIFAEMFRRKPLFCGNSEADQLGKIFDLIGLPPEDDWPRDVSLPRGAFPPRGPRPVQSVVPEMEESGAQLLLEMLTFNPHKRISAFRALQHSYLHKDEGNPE
Sequence of Cyclin-dependent kinase 4/cyclin D1 (P24385 whole entry): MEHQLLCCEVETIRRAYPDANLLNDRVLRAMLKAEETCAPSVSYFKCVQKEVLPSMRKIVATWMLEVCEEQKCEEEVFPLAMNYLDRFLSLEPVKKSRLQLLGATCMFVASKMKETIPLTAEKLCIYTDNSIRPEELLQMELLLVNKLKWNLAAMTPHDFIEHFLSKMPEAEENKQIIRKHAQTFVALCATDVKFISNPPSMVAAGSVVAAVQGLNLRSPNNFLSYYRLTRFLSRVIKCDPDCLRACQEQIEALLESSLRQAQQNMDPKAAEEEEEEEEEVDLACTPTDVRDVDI

[7] = target: RAC-alpha serine/threonine-protein kinase (Homo sapiens, UniProt P31749); test: Inhibition of recombinant AKT1; summary of the method: as §1
Sequence of RAC-alpha serine/threonine-protein kinase (P31749 whole entry): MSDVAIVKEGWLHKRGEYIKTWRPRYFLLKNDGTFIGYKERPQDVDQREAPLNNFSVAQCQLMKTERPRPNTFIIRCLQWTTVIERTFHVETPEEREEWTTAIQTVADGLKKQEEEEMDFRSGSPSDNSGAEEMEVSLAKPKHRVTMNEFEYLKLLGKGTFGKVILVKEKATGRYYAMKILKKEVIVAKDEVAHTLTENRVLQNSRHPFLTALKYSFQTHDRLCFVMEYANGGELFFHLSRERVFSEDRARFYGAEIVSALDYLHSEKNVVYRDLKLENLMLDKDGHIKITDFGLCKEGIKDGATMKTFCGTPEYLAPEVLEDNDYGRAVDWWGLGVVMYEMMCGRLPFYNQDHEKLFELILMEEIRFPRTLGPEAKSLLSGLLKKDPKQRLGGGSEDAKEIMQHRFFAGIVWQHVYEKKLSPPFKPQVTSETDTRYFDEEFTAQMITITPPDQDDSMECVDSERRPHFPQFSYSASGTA

[8] = target: Platelet-derived growth factor receptor beta (Homo sapiens, UniProt P09619); test: Inhibition of recombinant PDGFRbeta
[9] = tested on: L5178Y; test: Cytotoxicity against mouse L5178Y cells at 10 ug/ml by MTT assay; assay type: functional
[10] = target: Receptor tyrosine-protein kinase erbB-2 (Homo sapiens, UniProt P04626); test: Inhibition of recombinant ERBB2; summary of the method: as §1
[11] = target: Proto-oncogene tyrosine-protein kinase Src (Homo sapiens, UniProt P12931); test: Inhibition of recombinant SRC; summary of the method: as §1
[12] = target: Serine/threonine-protein kinase B-raf (Homo sapiens, UniProt P15056, V600E); test: Inhibition of recombinant B-RAF-V600E mutant; summary of the method: as §1
[13] = target: T2, Ephrin type-B receptor 4 (Homo sapiens, UniProt P54760); test: Inhibition of recombinant EPHB4; summary of the method: as §1
T2 sequence (P54760 whole entry): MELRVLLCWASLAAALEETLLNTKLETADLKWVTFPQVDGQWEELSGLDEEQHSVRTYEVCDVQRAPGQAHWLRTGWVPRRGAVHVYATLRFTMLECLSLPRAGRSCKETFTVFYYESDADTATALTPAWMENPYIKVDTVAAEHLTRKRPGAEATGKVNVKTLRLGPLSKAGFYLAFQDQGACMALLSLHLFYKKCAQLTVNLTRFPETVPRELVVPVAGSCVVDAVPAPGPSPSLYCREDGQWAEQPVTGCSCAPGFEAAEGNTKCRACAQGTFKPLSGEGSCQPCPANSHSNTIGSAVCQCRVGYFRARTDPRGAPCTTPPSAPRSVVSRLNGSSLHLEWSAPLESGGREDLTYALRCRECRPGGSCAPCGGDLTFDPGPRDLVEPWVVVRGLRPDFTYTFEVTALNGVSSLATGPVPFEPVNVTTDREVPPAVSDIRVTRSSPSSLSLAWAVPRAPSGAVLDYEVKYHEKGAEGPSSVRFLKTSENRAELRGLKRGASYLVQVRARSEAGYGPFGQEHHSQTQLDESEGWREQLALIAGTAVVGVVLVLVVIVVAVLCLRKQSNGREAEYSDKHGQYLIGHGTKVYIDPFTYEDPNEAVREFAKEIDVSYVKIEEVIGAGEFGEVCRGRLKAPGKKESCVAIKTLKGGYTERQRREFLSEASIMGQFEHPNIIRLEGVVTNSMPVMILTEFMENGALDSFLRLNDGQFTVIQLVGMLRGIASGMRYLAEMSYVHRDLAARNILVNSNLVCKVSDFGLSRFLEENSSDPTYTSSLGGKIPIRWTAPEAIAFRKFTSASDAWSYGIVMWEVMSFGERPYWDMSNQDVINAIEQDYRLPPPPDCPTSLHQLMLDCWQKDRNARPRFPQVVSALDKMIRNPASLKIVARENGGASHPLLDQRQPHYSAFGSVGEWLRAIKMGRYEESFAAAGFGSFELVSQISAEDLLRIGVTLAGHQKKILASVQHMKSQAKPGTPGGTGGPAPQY

[14] = target: Hepatocyte growth factor receptor (Homo sapiens, UniProt P08581); test: Inhibition of recombinant MET
Sequence of Hepatocyte growth factor receptor (P08581 whole entry): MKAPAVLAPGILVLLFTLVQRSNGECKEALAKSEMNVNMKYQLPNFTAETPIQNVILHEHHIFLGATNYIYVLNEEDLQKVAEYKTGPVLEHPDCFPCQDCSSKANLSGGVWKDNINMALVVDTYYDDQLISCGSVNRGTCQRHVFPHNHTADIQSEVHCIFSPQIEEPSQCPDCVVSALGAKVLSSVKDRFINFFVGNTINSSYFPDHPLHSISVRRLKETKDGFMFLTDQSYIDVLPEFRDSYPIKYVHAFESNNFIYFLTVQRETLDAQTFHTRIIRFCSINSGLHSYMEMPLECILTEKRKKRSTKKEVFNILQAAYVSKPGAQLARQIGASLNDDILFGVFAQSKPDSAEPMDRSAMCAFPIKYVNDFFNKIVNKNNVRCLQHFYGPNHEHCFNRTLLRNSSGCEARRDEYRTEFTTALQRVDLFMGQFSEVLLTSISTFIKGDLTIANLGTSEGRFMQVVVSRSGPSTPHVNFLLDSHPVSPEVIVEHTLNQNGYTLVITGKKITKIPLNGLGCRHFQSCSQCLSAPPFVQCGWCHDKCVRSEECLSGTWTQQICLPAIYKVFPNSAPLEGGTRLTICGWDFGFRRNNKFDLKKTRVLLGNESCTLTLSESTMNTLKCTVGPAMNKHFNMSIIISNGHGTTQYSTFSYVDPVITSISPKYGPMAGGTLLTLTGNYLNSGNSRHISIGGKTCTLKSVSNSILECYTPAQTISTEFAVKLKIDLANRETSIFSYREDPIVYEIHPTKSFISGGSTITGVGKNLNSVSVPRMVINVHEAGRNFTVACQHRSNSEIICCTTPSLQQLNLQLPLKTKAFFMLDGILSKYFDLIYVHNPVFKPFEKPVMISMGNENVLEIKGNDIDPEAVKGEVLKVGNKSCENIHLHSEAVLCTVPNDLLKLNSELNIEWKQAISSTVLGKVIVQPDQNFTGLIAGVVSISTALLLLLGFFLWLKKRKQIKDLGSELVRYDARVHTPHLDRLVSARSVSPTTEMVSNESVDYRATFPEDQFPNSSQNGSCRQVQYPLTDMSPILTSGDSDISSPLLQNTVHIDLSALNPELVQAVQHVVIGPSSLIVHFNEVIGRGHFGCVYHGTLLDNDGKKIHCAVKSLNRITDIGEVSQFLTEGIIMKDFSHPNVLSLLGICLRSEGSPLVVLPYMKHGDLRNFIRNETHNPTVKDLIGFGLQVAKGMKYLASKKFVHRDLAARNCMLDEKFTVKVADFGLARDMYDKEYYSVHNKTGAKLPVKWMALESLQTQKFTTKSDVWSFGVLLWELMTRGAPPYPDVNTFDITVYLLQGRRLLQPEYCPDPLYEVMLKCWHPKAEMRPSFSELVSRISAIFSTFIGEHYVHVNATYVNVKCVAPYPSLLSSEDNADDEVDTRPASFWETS

[15] = target: Insulin receptor (Homo sapiens, UniProt P06213); test: Inhibition of recombinant INSR
[16] = target: Vascular endothelial growth factor receptor 3 (Homo sapiens, UniProt P35916); test: Inhibition of recombinant VEGFR3; summary of the method: as §1
[17] = target: Casein kinase II subunit alpha (Homo sapiens, UniProt P68400); test: Inhibition of recombinant CK2alpha1; summary of the method: as §1
[18] = target: Vascular endothelial growth factor receptor 2 (Homo sapiens, UniProt P35968); test: Inhibition of recombinant VEGFR2; summary of the method: as §1

COc1cc(O)c2c(c1)-c1cc(O)c(O)cc1COC2=O [ALTERLACTONE]
11.8%: Activity [9]
> 1 ×10⁻⁵ g/ml: IC50 [1] | IC50 [2] | IC50 [3] | IC50 [4] | IC50 [5] | IC50 [6] | IC50 [7] | IC50 [8] | IC50 [10] | IC50 [11] | IC50 [12] | IC50 [13] | IC50 [14] | IC50 [15] | IC50 [16] | IC50 [17] | IC50 [18]
